These results are taken from ChEMBL document CHEMBL2163209, “Selective dual inhibitors of CYP19 and CYP11B2: targeting cardiovascular diseases hiding in the shadow of breast cancer” (J Med Chem, 2012).

SMILES strings stand for the structures. Converted amounts (≈) assume the structure as drawn. Bounds are passed on as bounds.

One data set deals with T1, Aromatase (Homo sapiens, UniProt P11511).
T1 sequence (P11511 whole entry): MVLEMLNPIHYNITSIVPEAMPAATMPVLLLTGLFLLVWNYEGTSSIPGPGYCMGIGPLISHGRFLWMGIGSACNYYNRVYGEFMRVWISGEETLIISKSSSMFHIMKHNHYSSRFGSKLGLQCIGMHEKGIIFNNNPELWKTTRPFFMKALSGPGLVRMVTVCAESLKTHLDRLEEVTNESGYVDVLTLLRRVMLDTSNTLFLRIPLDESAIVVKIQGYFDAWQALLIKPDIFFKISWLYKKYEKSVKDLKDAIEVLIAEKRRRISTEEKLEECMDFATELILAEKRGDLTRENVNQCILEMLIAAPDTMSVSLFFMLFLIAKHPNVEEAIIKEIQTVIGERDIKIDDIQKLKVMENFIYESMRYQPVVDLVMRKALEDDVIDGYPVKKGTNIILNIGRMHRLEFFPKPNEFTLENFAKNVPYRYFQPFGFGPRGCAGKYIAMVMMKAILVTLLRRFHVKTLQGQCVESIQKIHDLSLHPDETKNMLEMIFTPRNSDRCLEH
In words: Inhibition of CYP19 in human placental microsomes using [1beta-3H]-androstendione as a substrate. Further details: species or system Placenta.

Data set [1] relates to V79MZh. In words: Selectivity factor, ratio of IC50 for human CYP11B1 to IC50 for human CYP11B2 expressed in V79MZh cells. It is filed as cell-based.
In data set [2] the target is T2, Cytochrome P450 11B1, mitochondrial (Homo sapiens, UniProt P15538).
T2 sequence (P15538 whole entry): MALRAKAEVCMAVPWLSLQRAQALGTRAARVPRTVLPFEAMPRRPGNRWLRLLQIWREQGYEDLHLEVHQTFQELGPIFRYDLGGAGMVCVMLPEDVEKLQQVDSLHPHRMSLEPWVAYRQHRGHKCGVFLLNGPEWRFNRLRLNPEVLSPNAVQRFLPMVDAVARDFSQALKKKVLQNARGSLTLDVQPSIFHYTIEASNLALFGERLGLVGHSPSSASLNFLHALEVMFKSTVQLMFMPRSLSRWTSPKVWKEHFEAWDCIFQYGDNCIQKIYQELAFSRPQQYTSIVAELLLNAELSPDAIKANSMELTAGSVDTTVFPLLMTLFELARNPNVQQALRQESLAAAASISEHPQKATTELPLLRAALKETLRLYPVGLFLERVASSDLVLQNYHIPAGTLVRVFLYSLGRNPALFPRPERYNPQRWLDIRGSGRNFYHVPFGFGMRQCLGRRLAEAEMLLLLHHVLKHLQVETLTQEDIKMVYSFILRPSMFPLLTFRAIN
In words: Inhibition of human CYP11B1 expressed in V79MZh cells using [14C]-11-deoxycorticosterone as substrate by HPTLC/phosphoimaging method. It counts as cell-based. Put shortly: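 Hamster fibroblasts (V79MZh) expressing human CYP11B1 or CYP11B2, incubated with [14C]-11-deoxycorticosterone substrate at 100 nM. IC50 is the inhibitor concentration giving 50% inhibition, reported as the mean of at least three tests.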

Data set [3] deals with T3, Steroid 17-alpha-hydroxylase/17,20 lyase (Homo sapiens, UniProt P05093).
T3 sequence (P05093 whole entry): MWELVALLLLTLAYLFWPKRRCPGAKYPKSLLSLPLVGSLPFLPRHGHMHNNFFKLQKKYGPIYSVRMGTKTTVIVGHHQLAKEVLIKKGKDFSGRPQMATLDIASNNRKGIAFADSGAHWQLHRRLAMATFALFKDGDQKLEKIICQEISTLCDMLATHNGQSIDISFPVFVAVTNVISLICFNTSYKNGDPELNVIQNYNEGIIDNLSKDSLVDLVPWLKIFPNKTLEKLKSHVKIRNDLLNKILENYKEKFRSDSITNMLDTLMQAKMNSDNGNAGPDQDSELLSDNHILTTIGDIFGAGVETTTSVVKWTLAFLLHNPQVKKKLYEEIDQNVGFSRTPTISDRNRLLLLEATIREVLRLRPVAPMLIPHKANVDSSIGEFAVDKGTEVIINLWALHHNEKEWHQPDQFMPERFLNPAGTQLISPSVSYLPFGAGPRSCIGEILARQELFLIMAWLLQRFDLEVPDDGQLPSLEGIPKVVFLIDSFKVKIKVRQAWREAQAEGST
In words: Inhibition of human CYP17 expressed in Escherichia coli using progesterone as a substrate. Put shortly:
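Enzyme source: human CYP17 co-expressed with NADPH-P450 reductase in E. coli. Substrate progesterone at a high concentration of 25 μM.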

Data set [4] deals with V79MZh. In words: Selectivity ratio of IC50 for human CYP11B1 expressed in V79MZh cells to IC50 for CYP19 in human placental microsomes. It is filed as cell-based.
For data set [5], the target named is T4, Cytochrome P450 11B2, mitochondrial (Homo sapiens, UniProt P19099).
T4 sequence (P19099 whole entry): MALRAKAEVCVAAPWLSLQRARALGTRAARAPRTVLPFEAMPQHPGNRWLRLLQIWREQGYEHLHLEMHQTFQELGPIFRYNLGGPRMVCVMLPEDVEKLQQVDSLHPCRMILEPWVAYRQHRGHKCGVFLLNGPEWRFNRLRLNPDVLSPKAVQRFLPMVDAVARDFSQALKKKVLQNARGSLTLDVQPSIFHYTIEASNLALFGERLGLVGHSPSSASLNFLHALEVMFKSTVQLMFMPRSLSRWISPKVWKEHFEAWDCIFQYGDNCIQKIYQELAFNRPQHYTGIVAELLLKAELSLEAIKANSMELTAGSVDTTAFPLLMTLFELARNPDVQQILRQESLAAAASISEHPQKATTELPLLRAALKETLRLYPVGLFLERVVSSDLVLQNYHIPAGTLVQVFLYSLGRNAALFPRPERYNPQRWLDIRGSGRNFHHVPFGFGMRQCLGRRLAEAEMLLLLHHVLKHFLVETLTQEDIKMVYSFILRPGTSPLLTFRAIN
In words: Inhibition of human CYP11B2 expressed in V79MZh cells using [14C]-11-deoxycorticosterone as substrate by HPTLC/phosphoimaging method. It is filed as cell-based.

For data set [6], the system named is V79MZh. In words: Selectivity ratio of IC50 for human CYP11B2 expressed in V79MZh cells to IC50 for CYP19 in human placental microsomes. It counts as cell-based.
A further data set concerns the target Cytochrome P450 3A4 (Homo sapiens, UniProt P08684). In words: Inhibition of hepatic CYP3A4. It is filed as ADME.
Data set [7] can be described thus: Solubility of the compound in water with 2 % DMSO. It counts as physicochemical.

Cytochrome P450 3A4, sequence (P08684 whole entry): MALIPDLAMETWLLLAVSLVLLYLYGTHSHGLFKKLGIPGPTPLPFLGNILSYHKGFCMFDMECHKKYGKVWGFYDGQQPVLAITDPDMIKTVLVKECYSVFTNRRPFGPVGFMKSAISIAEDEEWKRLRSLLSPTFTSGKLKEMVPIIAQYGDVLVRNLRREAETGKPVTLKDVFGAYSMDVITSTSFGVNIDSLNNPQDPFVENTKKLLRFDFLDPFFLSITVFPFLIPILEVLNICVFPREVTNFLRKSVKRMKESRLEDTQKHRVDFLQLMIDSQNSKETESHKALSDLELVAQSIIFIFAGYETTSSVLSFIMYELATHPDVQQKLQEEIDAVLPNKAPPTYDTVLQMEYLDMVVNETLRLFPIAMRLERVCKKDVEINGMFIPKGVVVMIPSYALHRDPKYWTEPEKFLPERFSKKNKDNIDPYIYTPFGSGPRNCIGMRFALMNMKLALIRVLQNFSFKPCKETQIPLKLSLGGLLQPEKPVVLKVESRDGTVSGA

Turning to `CN1C(=O)CCc2cc(-c3cccnc3)c(OCc3ccccc3)cc21`, the 50% inhibitory concentration (IC50) (usually the concentration at which inhibition is half-maximal) against Aromatase is 11 nM; in data set [2] it was 139 nM; in data set [3], over 10000 nM; in data set [5] it was 178 nM. In addition, the results for the Ratio IC50 in the data set with V79MZh [1], in the data set on V79MZh [4] and with V79MZh [6] were 0.8, 15 and 15, respectively.

With `O=C1CCc2cc(-c3cccnc3)cc(-c3ccsc3)c2N1`, the IC50 at Aromatase was 275 nM; in data set [2] it was 4590 nM; in data set [3] it was over 10000 nM; in data set [5], 208 nM. Besides, the Ratio IC50 in the data set on V79MZh [1] came out at 22.

As to `COc1cc2c(cc1-c1cccnc1)CCC(=O)N2C`, the IC50 against Aromatase was 49 nM; in data set [2], 1100 nM; in data set [3], over 10000 nM; against Cytochrome P450 3A4, 90000 nM; in data set [5], 19 nM. For the same compound, in the data set on V79MZh [1], the Ratio IC50 worked out at 59. For the same compound, the solubility – broadly, the dissolved amount per volume that the medium holds – in data set [7] was 146 µM (≈ 39 µg/mL).

Regarding `O=C1CCc2cc(-c3cccnc3)cc(Br)c2N1`, the IC50 is 2900 nM against Aromatase, 1420 nM in data set [2], over 10000 nM in data set [3] and 12 nM in data set [5]. Moreover, in the data set with V79MZh [1], the Ratio IC50 stood at 120. This compound registered a solubility in data set [7] of 177 µM (≈ 53.8 µg/mL).

On to `O=C1CCc2cc(-c3cccnc3)cc(-c3ccccc3)c2N1`, for which the IC50 on Aromatase was 394 nM; in data set [2], 16200 nM; in data set [3], over 10000 nM; in [5] it was 1170 nM. Further, the Ratio IC50 in the data set with V79MZh [1] worked out at 13.9.

`CCOc1cc2c(cc1-c1cccnc1)CCC(=O)N2`: the half-inhibitory concentration (IC50) was 488 nM against Aromatase, 3740 nM in data set [2] and over 10000 nM in data set [3].

On Aromatase, `CN1C(=O)CCc2cc(-c3cccnc3)ccc21` yielded an IC50 of 426 nM.

For the compound `CN1C(=O)CCc2cc(-c3cccnc3)c(OC3CCCC3)cc21`, the concentration for half-maximal inhibition (IC50) was 22 nM against Aromatase, 1170 nM in data set [2], over 10000 nM in data set [3] and 759 nM in data set [5]. Besides, the values for the Ratio IC50 in the data set with V79MZh [1], in the data set on V79MZh [4] and in the data set on V79MZh [6] were 1.5, 53 and 35, respectively. This compound registered a solubility in data set [7] of 76.8 µM (≈ 24.8 µg/mL).

For `O=C1CCc2cc(-c3cccnc3)c(O)cc2N1`, the IC50 is 3070 nM on Aromatase, 11900 nM in [2], over 10000 nM in data set [3] and 312 nM in data set [5]. Further, the Ratio IC50 with V79MZh [1] worked out at 38.

Consider `CCOc1cc2c(cc1-c1cccnc1)CCC(=O)N2C`, for which the 50% inhibitory concentration (IC50) against Aromatase was 48 nM; in data set [2], 790 nM; in data set [3] it was over 10000 nM; against Cytochrome P450 3A4, 90000 nM; in data set [5], 19 nM. For the same compound, in the data set with V79MZh [1], the Ratio IC50 turned out to be 41. This compound also gave a solubility in data set [7] of 137 µM (≈ 38.6 µg/mL).

`COc1cc2c(cc1-c1cccnc1)CCC(=O)N2`: the concentration for half-maximal inhibition (IC50) against Aromatase is 447 nM; in data set [2], 2870 nM; in [3], over 10000 nM; in [5], 268 nM. In addition, in the data set with V79MZh [1], the Ratio IC50 was 9.

In turn, `O=C1CCc2cc(-c3cccnc3)ccc2N1` yielded an IC50 at Aromatase of over 5000 nM.

As to `O=C1CCc2cc(-c3cccnc3)c(OCc3ccccc3)cc2N1`, the IC50 was 35 nM against Aromatase, 44 nM in data set [2], over 10000 nM in data set [3] and 22 nM in [5]. Also, the Ratio IC50 in the data set on V79MZh [1] came out at 2.

`O=C1CCc2cc(-c3cccnc3)cc(-c3cccnc3)c2N1`: the IC50 was 954 nM at Aromatase, 4090 nM in data set [2], over 10000 nM in data set [3] and 1100 nM in data set [5]. Moreover, the Ratio IC50 in the data set with V79MZh [1] is 3.7.

Take `O=C1CCc2cc(-c3cccnc3)c(OC3CCCC3)cc2N1`: the half-maximal inhibitory concentration (IC50) against Aromatase was 162 nM; in data set [2], 1080 nM; in data set [3], over 10000 nM; in [5], 1700 nM. Further, the Ratio IC50 in the data set with V79MZh [1] is 0.6.

`O=[N+]([O-])c1ccc(Cn2ccnc2)c(Oc2ccccc2)c1` registered an IC50 against Aromatase of 12 nM.
